{"data": "Experimental data gathered from unrelated publications", "target": "Mitogen-activated protein kinase 1 (MAPK1, Homo sapiens, UniProt P28482)", "note": "Lines come from different studies, so protocols differ."}
{"Compound": "N#CC1(c2ccccn2)CCN(Cc2cc(C(=O)O)c(=O)n3ccccc23)CC1", "effect on": "cell-free assay", "technique": "competition with immobilised ligand", "tested at": "1 µM", "endpoint": "remaining binding", "result": "100%"}
{"Compound": "Cn1cc(-c2cc(F)cc(N3CCn4c(cc5c4CCCC5)C3=O)c2CO)cc(Nc2ccc(N3CCN(C4COC4)CC3)cn2)c1=O", "effect on": "enzyme activity", "action": "inhibitor", "tested at": "0.1 µM", "endpoint": "inhibition", "result": "4%"}
{"Compound": "COc1ncccc1-c1cnn2ccc(N3CCN(C(=O)OC(C)C)CC3)nc12", "effect on": "binding", "technique": "competition with immobilised ligand", "tested at": "1 µM", "endpoint": "remaining binding", "result": "100%"}
{"Compound": "CC(C)(C)c1cc(C=C(C#N)C#N)cc(Br)c1O", "effect on": "enzyme activity", "action": "inhibitor", "tested at": "0.5 µM", "endpoint": "remaining activity", "result": "91.3%"}
{"Compound": "CNC1(c2ccccc2Cl)CCCCC1=O (racemic)", "effect on": "enzyme activity", "action": "inhibitor", "tested at": "30 µM", "endpoint": "inhibition", "result": "2%"}
{"Compound": "Nc1ncc(-c2nc(N3CCOCC3)nc(N3CCOCC3)n2)c(C(F)F)n1", "effect on": "binding", "technique": "competition with immobilised ligand", "tested at": "10 µM", "endpoint": "remaining binding", "result": "98%"}
{"Compound": "Cn1cc(-c2cccc(N3CCc4c(sc5c4CC(C)(C)C5)C3=O)c2CO)cc(Nc2ccncn2)c1=O", "effect on": "enzyme activity", "action": "inhibitor", "tested at": "1 µM", "endpoint": "inhibition", "result": "-1%"}
{"Compound": "C[C@@H](O)[C@H](N)C(=O)N1CCC[C@H]1C(=O)N1CCC[C@H]1C(=O)N[C@H](C(N)=O)[C@@H](C)O", "effect on": "enzyme activity", "action": "inhibitor", "tested at": "30 µM", "endpoint": "inhibition", "result": "-2%"}
{"Compound": "O=c1[nH]c2ccccc2n1C1CCN(Cc2ccc(-c3[nH]c4cc5ncnc5cc4nc3-c3ccccc3)cc2)CC1", "effect on": "cell-free assay", "tested at": "0.5 µM", "endpoint": "remaining signal", "result": "112%"}
{"Compound": "Cc1ncc(C)n2nc(/C=C/c3nc(N4CCCC4)cc(N4CCOCC4)n3)nc12", "effect on": "enzyme activity", "action": "inhibitor", "tested at": "10 µM", "endpoint": "inhibition", "result": "7%"}
{"Compound": "C#Cc1n[nH]c2c(-c3cn([C@@H](C)c4ccccc4)c(=O)[nH]c3=O)cc(F)cc12", "effect on": "enzyme activity", "action": "inhibitor", "tested at": "0.1 µM", "endpoint": "inhibition", "result": "0.5%"}
{"Compound": "Cc1nn(C)cc1-c1nc2c(N3CCN(Cc4ccc(Cl)cc4)CC3)c(Cl)cnc2[nH]1", "effect on": "binding", "technique": "competition with immobilised ligand", "tested at": "1 µM", "endpoint": "remaining binding", "result": "100%"}
{"Compound": "C#Cc1n[nH]c2c(-c3cn(C(C)c4ccccn4)c(=O)[nH]c3=O)cc(F)cc12 (stereo not drawn)", "effect on": "enzyme activity", "action": "inhibitor", "tested at": "1 µM", "endpoint": "inhibition", "result": "7.2%"}
{"Compound": "O=C(Nc1cccnn1)N1CCN([C@@H]2CCOc3cc(C(F)(F)F)ccc32)CC1", "effect on": "enzyme activity", "action": "inhibitor", "tested at": "20 µM", "endpoint": "inhibition", "result": "-4%"}
{"Compound": "Cn1cncc1[C@@](O)(COc1ccc(C#N)cc1-c1ccc(OC(F)(F)F)cc1)c1ccc(C#N)cc1", "effect on": "cell-free assay", "technique": "competition with immobilised ligand", "tested at": "1 µM", "endpoint": "remaining binding", "result": "91%"}
